pIC50: −log10 of the molar value.
Legend:
[1] = Antiproliferative activity against human MP41 cells assessed as inhibition of cell growth after 72 hrs by CCK8 assay; format: functional, cell-based; settings: MP41, 72 h
Procedure, shortened: (§1)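 92.1 or MP41 cells in RPMI-1640 with 10% FBS were seeded at 3 × 10³ cells/well. Exposed to serial concentrations for 72 h at 37 °C, 5% CO₂. CCK-8 added for 1−4 h, absorbance read at 450 nm. IC₅₀ from concentration−response curve fit, mean ± SD.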

[2] = biological target: GNAQ/GNA11 (Homo sapiens) (UniProt P50148+P29992); experiment: Inhibition of Galphaq/11 (unknown origin) expressed in CHO cells coexpressing M1 receptor assessed as reduction in carbachol-induced IP1 accumulation at 10 uM preincubated for 1 hr followed by carbachol stimulation and measured after 1 hr by HTRF assay relative to control; format: cell-based; settings: time 2.0 hrs
[3] = Antiproliferative activity against human 92.1 cells assessed as inhibition of cell growth after 72 hrs by CCK8 assay; format: functional, cell-based; settings: Homo sapiens, 921, 72 h; procedure, shortened: as §1

Row | Compound | inhibition [2] [%] | pIC50 [1] | pIC50 [3]
1 | CC[C@H](C)C(=O)N1CCn2cc(-c3ccccc3)nc2[C@@H]1CC1CCCCC1 | 47.1 | 4.10 | 4.56
2 | N[C@@H](CS)C(=O)N1CCn2cc(-c3ccccc3)nc2[C@H]1Cc1ccccc1 | 19.5 | 4.70 | 4.59
3 | CN[C@@H](CS)C(=O)N1CCn2cc(-c3ccccc3)nc2[C@@H]1CC1CCCCC1 | 30 | 4.56 | 4.62
4 | CC(C)C[C@H](N)C(=O)N1CCn2cc(-c3ccccc3)nc2[C@@H]1CC1CCCCC1 | 15.9 | 4.47 | 4.26
5 | C[C@H]1c2nc(-c3ccccc3)cn2CCN1C(=O)[C@@H](N)CS | 24.4 | < 4.00 | < 4.00
6 | C[C@@H]1c2nc(-c3ccccc3)cn2CCN1C(=O)[C@@H](N)CS | 6 | < 4.00 | < 4.00
7 | C[C@@H](CS)C(=O)N1CCn2cc(-c3ccccc3)nc2[C@@H]1CC1CCCCC1 | 25.6 | < 4.00 | 4.48
8 | N[C@@H](CS)C(=O)N1CCn2cc(-c3ccccc3)nc2[C@@H]1Cc1ccccc1 | 22.9 | 4.70 | 4.34
9 | CN(C)[C@@H](CS)C(=O)N1CCn2cc(-c3ccccc3)nc2[C@@H]1CC1CCCCC1 | 11.9 | < 4.00 | < 4.00
10 | CSCC[C@H](N)C(=O)N1CCn2cc(-c3ccccc3)nc2[C@@H]1CC1CCCCC1 | 12.4 | < 4.00 | 4.38
11 | NCCCC[C@H](N)C(=O)N1CCn2cc(-c3ccccc3)nc2[C@@H]1CC1CCCCC1 | 36.8 | < 4.00 | < 4.00
12 | CC(C)C[C@@H]1c2nc(-c3ccccc3)cn2CCN1C(=O)[C@@H](N)CO | 4 | < 4.00 | < 4.00
13 | CC(C)C[C@@H]1c2nc(-c3ccccc3)cn2CCN1C(=O)[C@@H](N)CCCCN | 1.3 | < 4.00 | < 4.00
14 | CC(C)C[C@H]1c2nc(-c3ccccc3)cn2CCN1C(=O)[C@@H](N)CS | 25.3 | 4.04 | 4.45
15 | CN[C@@H](CS)C(=O)N1CCn2cc(-c3ccccc3)nc2[C@H]1CC(C)C | 13.2 | 4.23 | < 4.00
16 | NC(=O)C[C@H](N)C(=O)N1CCn2cc(-c3ccccc3)nc2[C@@H]1CC1CCCCC1 | 19.8 | < 4.00 | < 4.00
17 | CC(C)[C@H](N)C(=O)N1CCn2cc(-c3ccccc3)nc2[C@@H]1CC1CCCCC1 | 21.7 | 4.08 | 4.39
18 | O=C(CCS)N1CCn2cc(-c3ccccc3)nc2[C@@H]1CC1CCCCC1 | 19.8 | < 4.00 | 4.54
19 | CC(C)C(=O)N1CCn2cc(-c3ccccc3)nc2[C@@H]1CC1CCCCC1 | 44.2 | < 4.00 | 4.37
20 | C[C@@H](O)[C@H](N)C(=O)N1CCn2cc(-c3ccccc3)nc2[C@@H]1CC1CCCCC1 | 10.7 | < 4.00 | < 4.00
21 | N[C@@H](Cc1c[nH]c2ccccc12)C(=O)N1CCn2cc(-c3ccccc3)nc2[C@@H]1CC1CCCCC1 | 7.4 | 4.81 | 4.69
22 | CCN(CC)[C@@H](CS)C(=O)N1CCn2cc(-c3ccccc3)nc2[C@@H]1CC1CCCCC1 | 24.2 | < 4.00 | < 4.00
23 | N[C@@H](CC(=O)O)C(=O)N1CCn2cc(-c3ccccc3)nc2[C@@H]1CC1CCCCC1 | 10.2 | < 4.00 | < 4.00
24 | N=C(N)NCCC[C@H](N)C(=O)N1CCn2cc(-c3ccccc3)nc2[C@@H]1CC1CCCCC1 | 6.2 | < 4.00 | < 4.00
25 | NC(=O)CC[C@H](N)C(=O)N1CCn2cc(-c3ccccc3)nc2[C@@H]1CC1CCCCC1 | 18.5 | < 4.00 | 4.06
26 | C[C@H](N)C(=O)N1CCn2cc(-c3ccccc3)nc2[C@@H]1CC1CCCCC1 | 17.1 | 4.02 | 4.45
27 | N[C@@H](Cc1ccccc1)C(=O)N1CCn2cc(-c3ccccc3)nc2[C@@H]1CC1CCCCC1 | 21.2 | 4.59 | 4.52
28 | N[C@@H](CCC(=O)O)C(=O)N1CCn2cc(-c3ccccc3)nc2[C@@H]1CC1CCCCC1 | 16.2 | < 4.00 | < 4.00

Further lines, with some results ahead:

Row | inhibition [2] [%] | Compound | pIC50 [1] | pIC50 [3]
29 | 33.9 | CC(C)[C@H]1c2nc(-c3ccccc3)cn2CCN1C(=O)[C@@H](N)CS | < 4.00 | 4.18
30 | 1.8 | CC[C@@H](C)[C@H](N)C(=O)N1CCn2cc(-c3ccccc3)nc2[C@@H]1C(C)C | < 4.00 | < 4.00
31 | 18 | CC(C)[C@@H]1c2nc(-c3ccccc3)cn2CCN1C(=O)[C@@H](N)Cc1ccc(O)cc1 | 4.01 | < 4.00
32 | 6.6 | CC(C)[C@H]1c2nc(-c3ccccc3)cn2CCN1C(=O)[C@@H](N)Cc1ccc(O)cc1 | < 4.00 | < 4.00
33 | 30.5 | CN[C@@H](CS)C(=O)N1CCn2cc(-c3ccccc3)nc2[C@H]1C(C)C | < 4.00 | < 4.00
34 | 2.6 | CC(C)C[C@@H]1c2nc(-c3ccccc3)cn2CCN1C(=O)C(C)C | < 4.00 | < 4.00
35 | 0.96 | CC[C@@H](C)[C@H](N)C(=O)N1CCn2cc(-c3ccccc3)nc2[C@H]1C(C)C | 4.01 | < 4.00
36 | 1.1 | CC[C@H](C)C(=O)N1CCn2cc(-c3ccccc3)nc2[C@H]1CC(C)C | 4.07 | 4.07
37 | 14.4 | CC(C)C(=O)N1CCn2cc(-c3ccccc3)nc2[C@H]1C(C)C | < 4.00 | < 4.00
38 | 2.8 | CC(C)[C@H]1c2nc(-c3ccccc3)cn2CCN1C(=O)[C@@H](N)CO | < 4.00 | < 4.00
39 | 12.9 | CC[C@H](C)C(=O)N1CCn2cc(-c3ccccc3)nc2[C@@H]1C(C)C | < 4.00 | < 4.00
40 | 11.5 | CN[C@@H](CS)C(=O)N1CCn2cc(-c3ccccc3)nc2[C@@H]1C(C)C | < 4.00 | 4.35
41 | 50.4 | CC(C)C[C@@H]1c2nc(-c3ccccc3)cn2CCN1C(=O)[C@@H](N)CS | 4.32 | 4.19
42 | 9.5 | CC(C)[C@@H]1c2nc(-c3ccccc3)cn2CCN1C(=O)[C@@H](N)CO | < 4.00 | < 4.00
43 | 11.8 | CC[C@H](C)C(=O)N1CCn2cc(-c3ccccc3)nc2[C@H]1C(C)C | < 4.00 | < 4.00
44 | 9.9 | CC(C)C(=O)N1CCn2cc(-c3ccccc3)nc2[C@@H]1C(C)C | < 4.00 | < 4.00
45 | 6.5 | CC[C@@H](C)[C@H](N)C(=O)N1CCn2cc(-c3ccccc3)nc2[C@H]1CC(C)C | < 4.00 | < 4.00
46 | 11.7 | CC(C)[C@@H]1c2nc(-c3ccccc3)cn2CCN1C(=O)[C@@H](N)CCCCN | < 4.00 | < 4.00
47 | 5.3 | CC(C)[C@H]1c2nc(-c3ccccc3)cn2CCN1C(=O)[C@@H](N)CCCCN | < 4.00 | < 4.00
